IC50 data for eleven compounds are collected here from ChEMBL document CHEMBL1135657, “Novel dual inhibitors of AChE and MAO derived from hydroxy aminoindan and phenethylamine as potential treatment for Alzheimer's disease” (J Med Chem, 2002).

The target in assay [1] is T1, Amine oxidase [flavin-containing] B (Rattus norvegicus, UniProt P19643).
T1 sequence (P19643 whole entry): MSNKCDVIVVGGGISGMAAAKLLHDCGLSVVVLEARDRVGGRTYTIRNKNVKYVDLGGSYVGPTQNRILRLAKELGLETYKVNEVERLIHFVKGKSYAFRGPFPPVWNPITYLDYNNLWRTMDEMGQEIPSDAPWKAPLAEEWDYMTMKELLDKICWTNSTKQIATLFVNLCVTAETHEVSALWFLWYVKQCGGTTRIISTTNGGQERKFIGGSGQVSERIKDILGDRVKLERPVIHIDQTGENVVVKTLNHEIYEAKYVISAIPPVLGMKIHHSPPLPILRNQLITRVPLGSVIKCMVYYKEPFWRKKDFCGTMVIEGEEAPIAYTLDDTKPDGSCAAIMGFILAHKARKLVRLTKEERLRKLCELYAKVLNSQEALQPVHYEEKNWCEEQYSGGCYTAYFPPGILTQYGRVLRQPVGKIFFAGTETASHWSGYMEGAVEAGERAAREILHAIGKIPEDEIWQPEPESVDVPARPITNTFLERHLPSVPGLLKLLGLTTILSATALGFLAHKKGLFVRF
Kind of assay: In vitro inhibitory concentration against Monoamine oxidase B of rat brain homogenates; value ranges from 2.8-8.3. The class given is tissue-based.

For assay [2], the target named is T2, Amine oxidase [flavin-containing] A (Rattus norvegicus, UniProt P21396).
T2 sequence (P21396 whole entry): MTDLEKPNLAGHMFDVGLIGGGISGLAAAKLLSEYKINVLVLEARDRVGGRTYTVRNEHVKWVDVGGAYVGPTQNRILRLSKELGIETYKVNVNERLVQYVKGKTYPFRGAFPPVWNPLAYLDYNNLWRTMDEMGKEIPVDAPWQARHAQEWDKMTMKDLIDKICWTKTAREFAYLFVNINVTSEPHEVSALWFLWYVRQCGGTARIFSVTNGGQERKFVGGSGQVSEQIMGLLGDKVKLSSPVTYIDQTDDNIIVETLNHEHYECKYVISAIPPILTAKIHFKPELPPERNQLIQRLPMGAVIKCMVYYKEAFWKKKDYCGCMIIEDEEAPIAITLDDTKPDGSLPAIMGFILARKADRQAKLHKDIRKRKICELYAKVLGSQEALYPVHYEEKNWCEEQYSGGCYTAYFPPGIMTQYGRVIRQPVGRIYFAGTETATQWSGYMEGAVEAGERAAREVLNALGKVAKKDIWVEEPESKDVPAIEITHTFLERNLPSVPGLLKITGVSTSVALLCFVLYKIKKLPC
Put plainly: In vitro inhibitory concentration against Monoamine oxidase A of rat brain homogenates; value ranges from 4.7-16.8. It counts as tissue-based.

Assay [3] concerns the target T2, Amine oxidase [flavin-containing] A. Kind of assay: In vitro inhibitory concentration against Monoamine oxidase A of rat brain homogenates; value ranges from 14-340. The class given is tissue-based.
Assay [4] addresses T1, Amine oxidase [flavin-containing] B. Put plainly: In vitro inhibitory concentration against Monoamine oxidase B of rat brain homogenates; value ranges from 22-530. It counts as tissue-based.
Assay [5] addresses T3, Acetylcholinesterase (Homo sapiens, UniProt P22303). Kind of assay: In vitro inhibitory concentration against purified Acetylcholinesterase of human erythrocytes; value ranges from 0.79-0.93.
In assay [6] the target is T1, Amine oxidase [flavin-containing] B. Kind of assay: In vitro inhibitory concentration against Monoamine oxidase B of rat brain homogenates; value ranges from 1.5-5.2. The class given is tissue-based.
Assay [7] has as its target T2, Amine oxidase [flavin-containing] A. Put plainly: In vitro inhibitory concentration against Monoamine oxidase A of rat brain homogenates; value ranges from 0.1-0.9. It counts as tissue-based.
Assay [8] has as its target T3, Acetylcholinesterase. Put plainly: In vitro inhibitory concentration against purified Acetylcholinesterase of human erythrocytes; value ranges from 3.69-33.1.
For assay [9], the target named is T2, Amine oxidase [flavin-containing] A. Kind of assay: In vitro inhibitory concentration against Monoamine oxidase A of rat brain homogenates; value ranges from 0.8-3.7. The class given is tissue-based.
Assay [10] concerns the target T1, Amine oxidase [flavin-containing] B. Kind of assay: In vitro inhibitory concentration against Monoamine oxidase B of rat brain homogenates; value ranges from 0.11-0.57. The class given is tissue-based. Put shortly: (§1)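 Rat brain homogenate (in 0.3 M sucrose) as enzyme source; compounds diluted 10⁻²M to 10⁻⁹M in 0.05 M phosphate buffer with 0.15 μM clorgyline; preincubated 60 min at 37 °C, then 10 μM ¹⁴C-phenylethylamine added for 20 min more; stopped with citric acid; metabolites extracted into toluene/ethyl acetate, scintillation counted; activity as % of control, tranylcypromine blank.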

The target in assay [11] is T4, Butyrylcholinesterase (Equus caballus, UniProt Q9N1N9). Kind of assay: In vitro inhibitory concentration against Butyrylcholinesterase of horse serum; value ranges from 0.45-1.08. Put shortly: (§2)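 Ellman assay followed, with 200 µM butyrylthiocholine as substrate. Runs were in triplicate with four-point dose-response curves. IC50 and fiducial limits came from log concentration versus % inhibition.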

Assay [12] has as its target T1, Amine oxidase [flavin-containing] B. Put plainly: In vitro inhibitory concentration against Monoamine oxidase B of rat brain homogenates; value ranges from 75-200.
Assay [13] has as its target T4, Butyrylcholinesterase. Kind of assay: In vitro inhibitory concentration against Butyrylcholinesterase of horse serum; value ranges from 0.28-0.30. Put shortly: as §2
Assay [14] deals with T3, Acetylcholinesterase. Put plainly: In vitro inhibitory concentration against purified Acetylcholinesterase of human erythrocytes; value ranges from 26.2-5898.
Assay [15] addresses T3, Acetylcholinesterase.
Assay [16] has as its target T4, Butyrylcholinesterase. Kind of assay: In vitro inhibitory concentration against Butyrylcholinesterase of horse serum; value ranges from 1.19-8.56. The procedure, abridged:
as §2

The target in assay [17] is T1, Amine oxidase [flavin-containing] B. Kind of assay: In vitro inhibitory concentration against Monoamine oxidase B of rat brain homogenates; value ranges from 0.08-0.38. The class given is tissue-based. The procedure, abridged:
as §1

Assay [18] addresses T2, Amine oxidase [flavin-containing] A. Put plainly: In vitro inhibitory concentration against Monoamine oxidase A of rat brain homogenates; value ranges from 12.1-17.6. The class given is tissue-based.
In assay [19] the target is T3, Acetylcholinesterase. Kind of assay: In vitro inhibitory concentration against purified Acetylcholinesterase of human erythrocytes; value ranges from 13.6-27.3.
Assay [20] addresses T1, Amine oxidase [flavin-containing] B. Put plainly: In vitro inhibitory concentration against Monoamine oxidase B of rat brain homogenates; value ranges from 9.5-17.2.
Assay [21] addresses T3, Acetylcholinesterase. Kind of assay: In vitro inhibitory concentration against purified Acetylcholinesterase of human erythrocytes; value ranges from 12.6-74.0.
Assay [22] concerns the target T4, Butyrylcholinesterase. Kind of assay: In vitro inhibitory concentration against Butyrylcholinesterase of horse serum; value ranges from 0.90-0.95. Put shortly:
as §2

Assay [23] concerns the target T2, Amine oxidase [flavin-containing] A. Put plainly: In vitro inhibitory concentration against Monoamine oxidase A of rat brain homogenates; value ranges from 1.8-2.5. The class given is tissue-based.
Assay [24] shares this target. Put plainly: In vitro inhibitory concentration against Monoamine oxidase A of rat brain homogenates; value ranges from 2-8. The class given is tissue-based.
For assay [25], the target named is T3, Acetylcholinesterase. Kind of assay: In vitro inhibitory concentration against purified Acetylcholinesterase of human erythrocytes.
Assay [26] deals with T4, Butyrylcholinesterase. Kind of assay: In vitro inhibitory concentration against Butyrylcholinesterase of horse serum; value ranges from 0.21-1.26. The procedure, abridged: as §2
For assay [27], the target named is T2, Amine oxidase [flavin-containing] A. Kind of assay: In vitro inhibitory concentration against Monoamine oxidase A of rat brain homogenates; value ranges from 150-320. The class given is tissue-based.
The target in assay [28] is T3, Acetylcholinesterase. Put plainly: In vitro inhibitory concentration against purified Acetylcholinesterase of human erythrocytes; value ranges from 7.5-19.5.
For assay [29], the target named is T1, Amine oxidase [flavin-containing] B. Kind of assay: In vitro inhibitory concentration against Monoamine oxidase B of rat brain homogenates; value ranges from 30-230. It counts as tissue-based.
In assay [30] the target is T2, Amine oxidase [flavin-containing] A. Put plainly: In vitro inhibitory concentration against Monoamine oxidase A of rat brain homogenates; value ranges from 370-520. It counts as tissue-based.

T4 sequence (Q9N1N9 whole entry): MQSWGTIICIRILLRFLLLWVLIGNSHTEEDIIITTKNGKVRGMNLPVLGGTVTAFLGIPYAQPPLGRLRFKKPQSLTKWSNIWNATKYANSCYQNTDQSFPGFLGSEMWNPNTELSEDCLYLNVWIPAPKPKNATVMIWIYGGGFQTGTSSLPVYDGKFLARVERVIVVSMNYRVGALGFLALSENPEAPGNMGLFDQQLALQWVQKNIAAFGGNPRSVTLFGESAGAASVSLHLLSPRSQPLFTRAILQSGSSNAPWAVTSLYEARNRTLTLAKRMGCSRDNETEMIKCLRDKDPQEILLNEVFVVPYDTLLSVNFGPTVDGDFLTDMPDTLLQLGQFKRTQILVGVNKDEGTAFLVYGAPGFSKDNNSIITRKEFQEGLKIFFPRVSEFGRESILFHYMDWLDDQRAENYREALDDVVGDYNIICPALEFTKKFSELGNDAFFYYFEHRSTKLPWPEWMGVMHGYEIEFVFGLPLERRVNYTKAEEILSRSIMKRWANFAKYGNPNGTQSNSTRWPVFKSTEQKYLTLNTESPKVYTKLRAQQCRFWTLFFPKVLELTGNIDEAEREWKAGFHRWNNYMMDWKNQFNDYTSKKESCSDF
T3 sequence (P22303 whole entry): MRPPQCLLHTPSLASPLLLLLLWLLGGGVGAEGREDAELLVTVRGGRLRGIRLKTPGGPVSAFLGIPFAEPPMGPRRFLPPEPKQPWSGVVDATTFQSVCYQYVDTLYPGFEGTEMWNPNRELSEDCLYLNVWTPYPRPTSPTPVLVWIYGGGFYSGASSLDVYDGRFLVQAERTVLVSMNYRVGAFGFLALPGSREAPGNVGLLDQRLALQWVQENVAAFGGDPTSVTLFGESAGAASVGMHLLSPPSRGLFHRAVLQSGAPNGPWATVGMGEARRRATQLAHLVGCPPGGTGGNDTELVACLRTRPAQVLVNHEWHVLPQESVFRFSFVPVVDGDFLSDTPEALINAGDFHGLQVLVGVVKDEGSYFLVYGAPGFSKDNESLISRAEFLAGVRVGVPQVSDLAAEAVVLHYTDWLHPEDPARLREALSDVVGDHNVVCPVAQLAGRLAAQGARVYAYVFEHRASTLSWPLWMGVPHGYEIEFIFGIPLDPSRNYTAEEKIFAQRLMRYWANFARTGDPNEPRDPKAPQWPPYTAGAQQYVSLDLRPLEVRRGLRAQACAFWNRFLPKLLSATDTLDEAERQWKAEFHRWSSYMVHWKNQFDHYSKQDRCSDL

Regarding `C#CCN(C)C(C)Cc1cccc(O)c1` (stereo not given), the half-maximal inhibitory concentration (IC50) is 4.8 µM in [1] and 8.9 µM in assay [2].

With `C#CCNCCc1cccc(O)c1`, the IC50 worked out at 67 µM in [3] and 107 µM in assay [4].

As to `C#CCN(C)CCc1cccc(OC(=O)N(C)C)c1`, the half-inhibitory concentration (IC50) is 0.85 µM in [5], 2.8 µM in [6] and 0.3 µM in assay [7].

Consider `C#CCN(C)C(C)Cc1cccc(OC(=O)N(C)C2CCCCC2)c1` (stereo not given), for which the IC50 in assay [8] was determined as 8.67 µM; in assay [9] it was 1.7 µM; in [10], 0.24 µM; in assay [11], 0.67 µM.

`C#CCNC1CCc2ccc(OC(=O)N(C)CC)cc2C1` (stereo not given): the values for the IC50 in [12], in [13] and in assay [14] were 120 µM, 0.29 µM and 204 µM, respectively.

`CN(C)C(=O)Oc1ccc2c(c1)CC(N)CC2` (stereo not given): half-maximal inhibition in assay [15] (IC50) required 3.24 µM.

As to `C#CCNC(C)Cc1cccc(OC(=O)N(C)CCC)c1` (stereo not given), the IC50 in assay [16] was determined as 2.07 µM; in [17], 0.17 µM; in [18], 14.6 µM; in assay [19] it was 19.1 µM.

Take `C#CCNC(C)Cc1cccc(OC(=O)N(C)CC)c1` (stereo not given): the IC50 in assay [20] was 12.8 µM; in assay [21], 33.9 µM; in [22], 0.93 µM; in [23], 2.1 µM.

For `C#CCN(C)[C@@H]1CCc2ccc(OC(=O)N(C)CC)cc21`, the IC50 in [24] turned out to be 4 µM; in assay [25] it was 1200 µM; in assay [26], 0.55 µM.

With `C#CCN[C@@H]1CCc2ccc(OC(=O)N(C)CCCC)cc21`, the results for the IC50 in [27], in [28] and in [29] were 220 µM, 11.6 µM and 150 µM, respectively.

Compound `C#CCN[C@H]1CCc2ccc(O)cc21` came in with an IC50 in [30] of 440 µM.

The IC50 is the midpoint of a concentration-inhibition curve.
